Measurements from ChEMBL document CHEMBL2062453, “Lead optimization through VLAK protocol: new annelated pyrrolo-pyrimidine derivatives as antitumor agents” (2012).

Legend:
Assay type in all cases: functional
[1] = tested on: CCRF-CEM; assay: Cytotoxicity against human CCRF-CEM cells after 48 hrs by SRB assay
How it was run: (§1)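 NCI 60-cell five-dose screen. Cells grown in RPMI 1640 with 5% FBS and 2 mM glutamine, plated at 5000–40,000 cells/well, and preincubated 24 h at 37 °C in 5% CO2. Time-zero plates fixed with TCA. Five serial dilutions of DMSO stock added, then 48 h exposure. TCA fixation, 0.4% SRB staining, absorbance read at 515 nm. GI50 from [(Ti−Tz)/(C−Tz)]×100 = 50.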

[2] = tested on: MOLT-4; assay: Cytotoxicity against human MOLT4 cells after 48 hrs by SRB assay; details: MOLT-4, 48 h
How it was run: (§2)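 Five-dose screen, 10-fold or ½-log dilutions, compound stock in DMSO. Cells were in RPMI 1640 with 5% FBS and 2 mM glutamine at 5000–40,000 cells/well, preincubated 24 h, 37 °C, 5% CO₂, with a time-zero plate TCA-fixed. After 48 h drug exposure, cells were TCA-fixed and stained with 0.4% SRB, read at 515 nm. GI50, TGI and LC50 were derived from time-zero, control and test absorbances.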

[3] = tested on: RPMI-8226; assay: Cytotoxicity against human RPMI8226 cells after 48 hrs by SRB assay; details: RPMI-8226, 48 h; how it was run: as §2
[4] = tested on: A549; assay: Cytotoxicity against human A549 cells after 48 hrs by SRB assay; details: A549, 48 h; how it was run: as §1
[5] = tested on: HOP-62; assay: Cytotoxicity against human HOP62 cells after 48 hrs by SRB assay; details: HOP-62, 48 h; how it was run: as §1
[6] = tested on: NCI-H460; assay: Cytotoxicity against human NCI-H460 cells after 48 hrs by SRB assay; details: NCI-H460, 48 h; how it was run: as §2
[7] = tested on: HCT-116; assay: Cytotoxicity against human HCT116 cells after 48 hrs by SRB assay; details: HCT-116, 48 h; how it was run: as §1
[8] = tested on: HCT-15; assay: Cytotoxicity against human HCT15 cells after 48 hrs by SRB assay; details: HCT-15, 48 h; how it was run: as §1
[9] = tested on: KM12; assay: Cytotoxicity against human KM12 cells after 48 hrs by SRB assay; details: KM12, 48 h; how it was run: as §1
[10] = tested on: SW-620; assay: Cytotoxicity against human SW620 cells after 48 hrs by SRB assay; details: SW-620, 48 h
How it was run: (§3)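 NCI 60-panel five-dose screen. Cells in RPMI 1640 with 5% FBS and 2 mM glutamine, plated at 5000–40,000 cells/well and preincubated 24 h at 37 °C under 5% CO2. Five 10-fold or half-log dilutions were added from a DMSO stock for 48 h. Cells were TCA-fixed (SR settled cells: 16% final), SRB-stained and read at 515 nm. GI50 was taken where (Ti−Tz)/(C−Tz)×100 = 50.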

[11] = tested on: SF-268; assay: Cytotoxicity against human SF268 cells after 48 hrs by SRB assay; details: SF-268, 48 h; how it was run: as §2
[12] = tested on: SF-539; assay: Cytotoxicity against human SF539 cells after 48 hrs by SRB assay; details: SF-539, 48 h; how it was run: as §2
[13] = tested on: SNB-75; assay: Cytotoxicity against human SNB75 cells after 48 hrs by SRB assay; details: SNB-75, 48 h; how it was run: as §2
[14] = tested on: Malme-3M; assay: Cytotoxicity against human MALME-3M cells after 48 hrs by SRB assay; how it was run: as §1
[15] = tested on: SK-MEL-28; assay: Cytotoxicity against human SK-MEL-28 cells after 48 hrs by SRB assay; details: SK-MEL-28, 48 h; how it was run: as §2
[16] = tested on: UACC-62; assay: Cytotoxicity against human UACC62 cells after 48 hrs by SRB assay; details: UACC-62, 48 h; how it was run: as §3
[17] = tested on: OVCAR-3; assay: Cytotoxicity against human OVCAR3 cells after 48 hrs by SRB assay; details: OVCAR-3, 48 h; how it was run: as §2
[18] = tested on: OVCAR-4; assay: Cytotoxicity against human OVCAR4 cells after 48 hrs by SRB assay; details: OVCAR-4, 48 h; how it was run: as §2
[19] = tested on: OVCAR-5; assay: Cytotoxicity against human OVCAR5 cells after 48 hrs by SRB assay; details: OVCAR-5, 48 h; how it was run: as §2
[20] = tested on: 786-0; assay: Cytotoxicity against human 786-0 cells after 48 hrs by SRB assay; details: 786-0, 48 h; how it was run: as §1
[21] = tested on: A498; assay: Cytotoxicity against human A498 cells after 48 hrs by SRB assay; details: A498, 48 h; how it was run: as §1
[22] = tested on: ACHN; assay: Cytotoxicity against human ACHN cells after 48 hrs by SRB assay; how it was run: as §1
[23] = tested on: SN12C; assay: Cytotoxicity against human SN12C cells after 48 hrs by SRB assay; how it was run: as §2
[24] = tested on: TK-10; assay: Cytotoxicity against human TK10 cells after 48 hrs by SRB assay; details: TK-10, 48 h; how it was run: as §3
[25] = tested on: DU-145; assay: Cytotoxicity against human DU145 cells after 48 hrs by SRB assay; details: DU-145, 48 h; how it was run: as §1
[26] = tested on: MCF7; assay: Cytotoxicity against human MCF7 cells after 48 hrs by SRB assay; details: MCF7, 48 h; how it was run: as §1
[27] = tested on: Hs-578T; assay: Cytotoxicity against human Hs578T cells after 48 hrs by SRB assay; how it was run: as §1
[28] = tested on: T47D; assay: Cytotoxicity against human T47D cells after 48 hrs by SRB assay; how it was run: as §3

CSC1=Nc2c(c(C)c(-c3ccccc3)n2CCCN2CCCCC2)C2=NC(=O)CC(C)N12 (centres undefined)
GI50 [1]: 2.69 µM | LC50 [1]: > 100 µM | TGI ([1]; read-out: pTGI (converted)): 12 µM | GI50 [2]: 2 µM | LC50 [2]: 20.4 µM | TGI ([2]; read-out: pTGI (converted)): 5.13 µM | GI50 [3]: 0.166 µM | LC50 [3]: 4.27 µM | TGI ([3]; read-out: pTGI (converted)): 1.2 µM | GI50 [4]: 2.95 µM | LC50 [4]: 79.4 µM | TGI ([4]; read-out: pTGI (converted)): 10.7 µM | GI50 [5]: 3.16 µM | LC50 [5]: > 100 µM | TGI ([5]; read-out: pTGI (converted)): 26.3 µM | GI50 [6]: 3.24 µM | LC50 [6]: 67.6 µM | TGI ([6]; read-out: pTGI (converted)): 12 µM | GI50 [7]: 2.4 µM | LC50 [7]: > 100 µM | TGI ([7]; read-out: pTGI (converted)): > 100 µM | GI50 [8]: 4.47 µM | LC50 [8]: > 100 µM | TGI ([8]; read-out: pTGI (converted)): 28.2 µM | GI50 [9]: 3.16 µM | LC50 [9]: 33.9 µM | TGI ([9]; read-out: pTGI (converted)): 11 µM | GI50 [10]: 2.4 µM | LC50 [10]: 32.4 µM | TGI ([10]; read-out: pTGI (converted)): 10.5 µM | GI50 [11]: 3.39 µM | LC50 [11]: 45.7 µM | TGI ([11]; read-out: pTGI (converted)): 14.1 µM | GI50 [12]: 6.46 µM | LC50 [12]: > 100 µM | TGI ([12]; read-out: pTGI (converted)): 87.1 µM | GI50 [13]: 2.69 µM | LC50 [13]: > 100 µM | TGI ([13]; read-out: pTGI (converted)): 21.9 µM | GI50 [14]: 2.34 µM | LC50 [14]: 53.7 µM | TGI ([14]; read-out: pTGI (converted)): 7.24 µM | GI50 [15]: 2.88 µM | LC50 [15]: 36.3 µM | TGI ([15]; read-out: pTGI (converted)): 13.2 µM | GI50 [16]: 2.82 µM | LC50 [16]: 38 µM | TGI ([16]; read-out: pTGI (converted)): 14.1 µM | GI50 [17]: 2.4 µM | LC50 [17]: 53.7 µM | TGI ([17]; read-out: pTGI (converted)): 8.51 µM | GI50 [18]: 2.57 µM | LC50 [18]: > 100 µM | TGI ([18]; read-out: pTGI (converted)): 17.8 µM | GI50 [19]: 19.1 µM | LC50 [19]: > 100 µM | TGI ([19]; read-out: pTGI (converted)): > 100 µM | GI50 [20]: 3.55 µM | LC50 [20]: > 100 µM | TGI ([20]; read-out: pTGI (converted)): 47.9 µM | GI50 [21]: 3.16 µM | LC50 [21]: > 100 µM | TGI ([21]; read-out: pTGI (converted)): 9.12 µM | GI50 [22]: 3.02 µM | CC50 ([22]; read-out: pLC50 (the source's name) (converted)): > 100 µM | TGI ([22]; read-out: pTGI (converted)): 22.4 µM | GI50 [23]: 2.29 µM | LC50 [23]: > 100 µM | TGI ([23]; read-out: pTGI (converted)): 10.7 µM | GI50 [24]: 2.88 µM | LC50 [24]: > 100 µM | TGI ([24]; read-out: pTGI (converted)): 9.33 µM | GI50 [25]: 3.39 µM | LC50 [25]: > 100 µM | TGI ([25]; read-out: pTGI (converted)): 27.5 µM | GI50 [26]: 2.88 µM | LC50 [26]: 61.7 µM | TGI ([26]; read-out: pTGI (converted)): 11.2 µM | GI50 [27]: 2.29 µM | LC50 [27]: 97.7 µM | TGI ([27]; read-out: pTGI (converted)): 7.94 µM | GI50 [28]: 2 µM | LC50 [28]: > 100 µM | TGI ([28]; read-out: pTGI (converted)): 7.59 µM
